Hits are enriched below; roughly 3% of the tested compounds scored in any of these assays.
TAAR1 antagonist: antagonists of human TAAR1; inhibition, % at 3 µM; CHO RD-HGA16 TAAR1, Fluo-8 calcium fluorescence, antagonist; AID 624466; actives 1.5% (n = 360,000); Q96RJ0;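 active means inhibition above a per-plate cutoff, the mean inhibition of test compounds on that plate plus 3 SD, cut at about 49% in these data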
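System: RD-HGA16 CHO cells with stable hTAAR1 and Gα16 | Probe or stimulus: EC80 β-phenethylamine stimulus | Dosing: 3 µM, single point | Times: Dye loading 75 min at 37 °C, then 30 min room temperature | Measured by: Fluo-8 calcium-sensitive fluorescence | Read-out basis: % inhibition of agonist calcium response | Replicates: n of 1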
M4 ag: CHRM4 agonism in calcium assay; CHO-K1 hM4/Gqi5, Fluo-8 calcium fluorescence; vehicle 0%, full acetylcholine response 100%; activation, % at 3 µM; actives 0.14% (n = 360,000); AID 624127;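 active means activation above the run mean over all test wells plus 3 SD, cut at about 32% in these data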;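 further: peak over basal fluorescence ratio per well then scaled between controls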
Target sequence (P08173 whole entry, looked up): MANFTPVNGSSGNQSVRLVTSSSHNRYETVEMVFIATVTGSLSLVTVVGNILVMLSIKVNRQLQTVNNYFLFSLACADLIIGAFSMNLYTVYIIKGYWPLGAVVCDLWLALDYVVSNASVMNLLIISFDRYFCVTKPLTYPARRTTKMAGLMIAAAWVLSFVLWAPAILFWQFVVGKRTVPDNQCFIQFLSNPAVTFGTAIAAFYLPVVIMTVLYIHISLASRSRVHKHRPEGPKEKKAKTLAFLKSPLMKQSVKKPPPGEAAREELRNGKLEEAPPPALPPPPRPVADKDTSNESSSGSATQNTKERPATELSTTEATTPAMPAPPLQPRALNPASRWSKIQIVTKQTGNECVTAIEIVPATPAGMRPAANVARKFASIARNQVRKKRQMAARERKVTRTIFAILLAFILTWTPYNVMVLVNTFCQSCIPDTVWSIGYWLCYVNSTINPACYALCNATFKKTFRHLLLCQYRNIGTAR
TAAR1 ag: agonists of human TAAR1; Q96RJ0; CHO RD-HGA16 TAAR1, Fluo-8 calcium fluorescence; vehicle wells 0%, saturating PEA agonist 100%; activation, % at 3 µM; actives 0.99% (n = 360,000); AID 624467;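 active means activation above the mean activation of all test compounds in the run plus 3 SD, cut at about 38% in these data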
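System: CHO-derived RD-HGA16 cells with stable Gα16 and human TAAR1. Times: 17-24 h plating, Fluo-8 75 min 37 °C, 30 min RT. Measured by: calcium-sensitive Fluo-8 signal, excitation 470-495, emission 515-575 nm. Read-out basis: % activation relative to PEA EC100 response. Control set: DMSO and PEA EC100. Repeats: no replicates (n 1).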
M4 PAM: CHRM4 positive allosteric modulation | CHO-K1 hM4/Gqi5, Fluo-8 calcium fluorescence, ACh EC20; 0% = ACh EC20, 100% = maximal ACh | actives 0.4% (n = 360,000) | activation, % at 3 µM | P08173;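 active means activation above its plate's cutoff, the mean activation of sample wells plus 3 SD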
CHRM4 antagonist: antagonists of human muscarinic M4 receptor (CHRM4) | CHO-hM4 cells, ACh EC80, Fluo-8 calcium fluorescence | actives 0.73% (n = 360,000) | AID 624125 | inhibition, % at 3 µM;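 active means inhibition above its plate's cutoff, the mean inhibition of sample wells plus 3 SD, cut at about 27% in these data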
Large screens that a line does not name were inactive; ! = a repeat was not active.

O=C(Nc1cccc(CNCCc2c[nH]c3ccccc23)c1)c1ccccc1Cl	TAAR1 ag 49
CCCCN(CC)Cc1c(O)ccc2c(-c3ccccc3)cc(=O)oc12	CHRM4 antagonist 28
Cc1cc(-c2cn3ccccc3n2)c(C)n1-c1ccccc1	CHRM4 antagonist 41
COc1ccc2c(c1)C(NC(=O)C(F)(F)F)CC21CCCCC1 (configuration not stated)	none (no result: M4 ag, M4 PAM, CHRM4 antagonist)
CCC(CO)Oc1cc(NCc2cccc(O)c2)c2ncn(C(C)C)c2c1 (configuration not stated)	none
O=C1c2ccccc2C(Nc2ccc(F)c(Cl)c2)N1c1ccccn1 (configuration not stated)	none
CCCCCCCCCCOC(=O)Cn1c(COc2ccc(Cl)cc2)[n+](C)c2ccccc21	TAAR1 ag 47.1
Cc1cc2c(nc1C)CCCN2S(=O)(=O)c1cccs1	none (no result: M4 ag, M4 PAM, CHRM4 antagonist)
O=C(NCCN1C(=O)S/C(=C\c2ccccc2F)C1=O)C1CC(=O)N(Cc2ccccc2)C1 (configuration not stated)	TAAR1 antagonist 54
COC(=O)C(Cc1ccccc1)NC(=O)C12CC3CC(CC(C3)C1)C2 (configuration not stated)	M4 PAM 22
CC(=O)N(C)C[C@H]1Oc2ncc(Br)cc2C(=O)N([C@H](C)CO)C[C@@H]1C	none
COc1ccccc1NC(=O)Nc1nc(CC(=O)N2CCN(c3ccccc3)CC2)cs1	TAAR1 antagonist 52
COc1ccc(CCC(C)N2CCC(CO)(Cc3ccccc3)CC2)cc1 (configuration not stated)	CHRM4 antagonist 33
CC(C)CN1C(=O)C(=O)N(CC(=O)NCCCc2ccccc2)C1=O	none
O=C(Nc1ccc(Nc2cccnc2)cc1)c1c[nH]c2ccccc12	none (no result: M4 ag, M4 PAM, CHRM4 antagonist)
C=CC(O)(C#CCN(CC)CC)c1ccccc1 (configuration not stated)	none
CC1=C(C(=O)NCc2ccc3c(c2)OCO3)C2(CCC(C)CC2)OC1=O (configuration not stated)	CHRM4 antagonist 60
COc1cc(NC(=O)c2ccc(N)nc2)cc(C(=O)Nc2cccc(C(F)(F)F)c2)c1	none
Cc1cc(C)cc(N(CCC(=O)O)S(=O)(=O)c2ccc(Cl)cc2)c1	CHRM4 antagonist 36
Cc1ccc(C(=O)Nc2c(C)cc(C)c3cccnc23)cc1	M4 PAM 14
NC(=O)c1ncn([C@@H]2O[C@H](C(=O)Nc3ccc(C(=O)N4CCCCC4)cc3)[C@@H](O)[C@H]2O)n1	none (no result: M4 ag, M4 PAM, CHRM4 antagonist)
CCc1ccc(-n2cccc2/C=C2/C(=N)N3C(=NC2=O)SN=C3S(C)(=O)=O)cc1	TAAR1 antagonist 57
COC(=O)c1cc2c(c3c4cc(C)ccc4n(S(=O)(=O)c4ccccc4)c13)C(=O)N(Cc1ccc(C(F)(F)F)cc1)C2	none (no result: M4 ag, M4 PAM, CHRM4 antagonist)
CC(NC=C1C(=O)OC(C)(C)OC1=O)C(=O)O (configuration not stated)	none
COc1ccc(CNC(=O)CN(C2CCCCC2)S(C)(=O)=O)cc1	M4 PAM 26
N#Cc1cc2ccccc2nc1SCc1ccccn1	M4 ag 52
COc1cccc(-c2cnc(C(O)c3ccc(CN4CCCC4)cc3)[nH]2)c1 (configuration not stated)	none
COc1ccc(N)cc1CN1CCN(c2ncc(Cc3ccccc3)cn2)CC1	none (no result: M4 ag, M4 PAM, CHRM4 antagonist)
CCCC(=O)N(Cc1cc2cc(OC)ccc2[nH]c1=O)c1ccccc1OC	none
COc1cccc(NC(=O)CCC(=O)Nc2cccc(OC)c2)c1	none
COc1cc(-c2cc(NC(C)=O)c3ncc(-c4cc(OC)c(OC)c(OC)c4)n3c2)cc(OC)c1OC	none
COc1cc(NC(=O)c2cccc3c2C(=O)N(C2CCCCC2)C3)cc(OC)c1OC	TAAR1 antagonist 52.9
COc1ccc(C(=O)/C=C2/C(=O)Nc3ccccc32)c(OC)c1	CHRM4 antagonist 29
COc1ccc(N2CCN(C(=O)NCc3cccc(OC)c3)CC2)cc1	none
COC(=O)c1cccc(NC(=O)CCSc2ccc(Cl)cc2)c1C	TAAR1 antagonist 91, TAAR1 ag 77
O=C(CN1CCCCC1)Nc1ccccc1-c1ccccc1	CHRM4 antagonist 68
Cc1ccc(C2N(c3ccccc3)C(=S)N3CCCN23)cc1 (configuration not stated)	CHRM4 antagonist 48
CCN(CC)c1ccc(C(=O)NNC(=O)C2CSC3(C)CCC(=O)N23)cc1 (configuration not stated)	none
Cc1cc(CSc2ccccc2)ccc1NC(=O)c1cccc([N+](=O)[O-])c1	TAAR1 antagonist 49
CCC(=O)OCOc1ccc(/C=C2/CCC(CN(C)C)C2=O)cc1 (configuration not stated)	none
CCN1CNC(=S)N(c2cccc(C)c2)C1	none
Cc1[nH]nc2c1C(c1cccc(C(F)(F)F)c1)N(Cc1ccccc1)C2=O (configuration not stated)	none (no result: M4 ag, M4 PAM, CHRM4 antagonist)
CCCCOCC1CN(CCCC)S(=O)(=O)c2c(Oc3ccc(C)cc3)cccc2O1 (configuration not stated)	none (no result: M4 ag, M4 PAM, CHRM4 antagonist)
Cc1ccc(CS(=O)(=O)CCC(=O)NCCC(C)C)cc1	M4 PAM 34
CC(NC(=O)Cc1cccs1)C(c1cccs1)N1CCOCC1 (configuration not stated)	M4 PAM 35.6
CCCN1CNC(=S)N(c2ccc(C(=O)OCC)cc2)C1	none
COc1cc(/C=C2\SC(=S)N(NC(=O)c3cccnc3)C2=O)ccc1O	none
COc1ccc(N(CCCN2C(=O)c3cccc4cccc(c34)C2=O)C(=O)c2cccs2)cc1	none
OC(CCCN1CCCCC1)(c1ccccc1)c1ccc(C(F)(F)F)cc1 (configuration not stated)	CHRM4 antagonist 50
CC1(C)CC(=O)C=C(c2ccc(COC(=O)C(c3ccccc3)c3ccccc3)cc2)C1=O	none
CCOC(=O)c1sc(=S)n(-c2ccccc2Cl)c1SC	CHRM4 antagonist 54.3
Cc1cc(C)c(C)c(S(=O)(=O)Nc2cccc(S(=O)(=O)Nc3ccccc3C(=O)O)c2)c1C	none
O=C(/C(N=Nc1cccc([N+](=O)[O-])c1)=C(/O)c1ccc(Br)cc1)C(F)(F)F	CHRM4 antagonist 37 (no result: TAAR1 antagonist, TAAR1 ag)
CCN(C[C@H]1N[C@@](CC)(C(=O)OC)[C@H]2C(=O)N(Cc3ccccc3)C(=O)[C@@H]12)C(=O)c1ccc(C)cc1	TAAR1 antagonist 50
C[C@@H]1CN([C@@H](C)CO)C(=O)CCCn2nncc2CO[C@@H]1CN(C)C(=O)Nc1ccc2c(c1)OCO2	none
Cc1ccc(NC(=O)CCN2C(=O)CSC2=O)c(C)c1	none
CCOC(=O)N[C@@H](CC(C)C)C(=O)N1CCC[C@H]1C(=O)NCc1ccccc1	none (no result: M4 ag, M4 PAM, CHRM4 antagonist)
Cc1ccc(N(CCCCN2C(=O)c3ccccc3C2=O)C(=O)c2cccs2)cc1	TAAR1 antagonist 49
CN(C)c1ccc(CC(=O)N2CCCC(c3cc(C(=O)Nc4ccc(F)c(Cl)c4)no3)C2)cc1 (configuration not stated)	CHRM4 antagonist 28
COc1cc(OC)cc(C(=O)Nc2cccc(N3CCCC3)c2)c1	CHRM4 antagonist 28
CN(C)CCCN(C(=O)c1cc(Cl)sc1Cl)c1nc2cc3c(cc2s1)OCO3	CHRM4 antagonist 62
